In general, IC50 refers to the concentration at which inhibition is half-maximal. Lower therefore signals inhibition by little substance.

Results on nine compounds are retold here after ChEMBL document CHEMBL5344483, “Design and synthesis of novel chloropyridazine hybrids as promising anticancer agents acting by apoptosis induction and PARP-1 inhibition through a molecular hybridization strategy” (RSC Med Chem, 2024).

In one data set the test system is A-375. Briefly: Anticancer activity against human A-375 cells assessed as growth inhibition at 100 microg/mL by SRB assay relative to control. The conditions noted are these: read-out: GI. The class given is functional. An outline of the steps:
(§1)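 Cells seeded at 3×10^3 per well and allowed to attach for 24 h. Treated with 100 µg/mL compound for 48 h, triplicate wells, with a 1% v/v DMSO vehicle control. Fixed in 20% TCA, stained with 0.4% SRB, and OD read at 570 nm. Survival fraction is treated OD/control OD.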

Another data set deals with NCI-H460. Briefly: Anticancer activity against human NCI-H460 cells assessed as growth inhibition at 100 microg/mL by SRB assay relative to control. The data set is classed as functional. The conditions noted are these: read-out: GI. The gist of the method:
as §1
For orientation: In SRB staining, fixed cells bind dye roughly in proportion to their protein.

Data set [1] has as its system HNO 97 cell line. The data set is described as follows: Anticancer activity against human HNO97 cells assessed as growth inhibition at 100 microg/mL by SRB assay relative to control. The class given is functional. The conditions noted are these: read-out: GI. The gist of the method: as §1
Data set [2] can be described thus: Cytotoxicity against human HSF (VGS) cells assessed as growth inhibition at 100 microg/mL by SRB assay relative to control. The class given is toxicity, cell-based. The conditions noted are these: at 100 µg/mL, read-out: GI.
A further data set concerns Huh-7. Briefly: Anticancer activity against human Huh-7 cells assessed as growth inhibition at 100 microg/mL by SRB assay relative to control. The class given is functional. The conditions noted are these: read-out: GI. The gist of the method: as §1
A further data set has as its system SK-BR-3. The data set is described as follows: Anticancer activity against human SK-BR-3 cells assessed as growth inhibition at 100 microg/mL by SRB assay relative to control. The class given is functional. The conditions noted are these: read-out: GI. An outline of the steps: as §1
In a further data set the test system is A549. Briefly: Anticancer activity against human A549 cells assessed as growth inhibition at 100 microg/mL by SRB assay relative to control. The conditions noted are these: read-out: GI. The class given is functional. An outline of the steps:
as §1

Data set [3] has as its system FaDu. Briefly: Cytotoxicity against human FaDu cells by SRB assay. The data set is classed as functional, cell-based. The gist of the method:
(§2)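 Cells seeded at 3×10^3 per well and allowed to attach for 24 h. Exposed to […], 12.5, 25 and 50 µg/mL for 48 h, triplicate wells per concentration, with a 1% v/v DMSO vehicle. Fixed in 20% TCA, stained with 0.4% SRB, and OD read at 570 nm. IC50 from sigmoidal dose-response fit of survival fraction (treated/control OD).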

In data set [4] the test system is FaDu. The data set is described as follows: Anticancer activity against human FaDu cells assessed as growth inhibition at 100 microg/mL by SRB assay relative to control. The data set is classed as functional. The conditions noted are these: read-out: GI. The gist of the method:
as §1

Data set [5] relates to HNO 97 cell line. The data set is described as follows: Cytotoxicity against human HNO97 cells by SRB assay. The class given is functional, cell-based. An outline of the steps:
as §2

The test system of a further data set is MCF7. Briefly: Anticancer activity against human MCF7 cells assessed as growth inhibition at 100 microg/mL by SRB assay relative to control. The class given is functional. The conditions noted are these: read-out: GI. An outline of the steps:
as §1

In the next data set the test system is HeLa. The data set is described as follows: Anticancer activity against human HeLa cells assessed as growth inhibition at 100 microg/mL by SRB assay relative to control. The conditions noted are these: read-out: GI. The class given is functional. The gist of the method:
as §1

The subject of data set [6] is MDA-MB-468. The data set is described as follows: Cytotoxicity against human MDA-MB-468 cells by SRB assay. The class given is functional, cell-based. An outline of the steps:
as §2

The subject of a further data set is HCT-116. The data set is described as follows: Anticancer activity against human HCT-116 cells assessed as growth inhibition at 100 microg/mL by SRB assay relative to control. The data set is classed as functional. The conditions noted are these: read-out: GI. The gist of the method:
as §1

Data set [7] concerns MDA-MB-468. Briefly: Anticancer activity against human MDA-MB-468 cells assessed as growth inhibition at 100 microg/mL by SRB assay relative to control. The class given is functional. The conditions noted are these: read-out: GI. The gist of the method: as §1

`COc1cccc2c1C(=O)c1c(O)c3c(c(O)c1C2=O)C[C@@](O)(C(=O)CO)C[C@@H]3O[C@H]1C[C@H](N)[C@H](O)[C@H](C)O1` [DOXORUBICIN]: the inhibition of growth at 100 µg/mL was found to be 84% in the data set with A-375; 75.5% in the data set on NCI-H460; 84.5% in the data set with HNO 97 cell line [1]; 69.6% with Huh-7; 71.1% in the data set on SK-BR-3; 66.7% in the data set with A549. Also, the inhibition of growth at 100 µg/mL is 84.5% in the data set with FaDu [4]; 75.6% in the data set on MCF7; 73% with HeLa; 82.9% in the data set on HCT-116; 94% in the data set on MDA-MB-468 [7]. Moreover, in [2], the inhibition at 100 microg/mL was 52.9%. Besides, the IC50 is 14 µM in the data set with FaDu [3], 7 µM with HNO 97 cell line [5] and 6.8 µM in the data set with MDA-MB-468 [6].

On to `O=C(/C=C/c1ccc(Oc2ccc(Cl)nn2)cc1)c1ccc(OCc2ccccc2)cc1`, for which the inhibition of growth at 100 µg/mL is 67.2% with A-375; 46.9% with NCI-H460; 85.5% in the data set with HNO 97 cell line [1]; 73.9% with Huh-7; 73.2% in the data set on SK-BR-3; 77.1% in the data set on A549. Moreover, the inhibition of growth at 100 µg/mL came out at 85.4% in the data set on FaDu [4]; 71.7% with MCF7; 68.2% with HeLa; 61.4% in the data set with HCT-116; 89.8% in the data set with MDA-MB-468 [7]. In [2], the inhibition at 100 microg/mL stood at 67.8%. Also, the IC50 in the data set with FaDu [3] came out at 79 µM; in the data set with HNO 97 cell line [5] it was 74.5 µM; in the data set with MDA-MB-468 [6] it was 54.2 µM.

Regarding `O=C(/C=C/c1ccc(Oc2ccc(Cl)nn2)cc1)c1ccc(OCc2ccc(OC(F)(F)F)cc2)cc1`, the inhibition of growth at 100 µg/mL with A-375 was found to be 53%; in the data set with NCI-H460, 49.7%; in the data set with HNO 97 cell line [1], 81%; in the data set with Huh-7, 66.3%; in the data set on SK-BR-3 it was 67.4%; with A549, 57.8%. Besides, the inhibition of growth at 100 µg/mL in the data set on FaDu [4] is 84.9%; in the data set with MCF7, 53.6%; in the data set on HeLa, 40.5%; with HCT-116 it was 39.6%; in the data set with MDA-MB-468 [7], 80.3%. In addition, the inhibition at 100 microg/mL in [2] turned out to be 49.4%. Moreover, the figures for the IC50 in the data set on FaDu [3], in the data set on HNO 97 cell line [5] and in the data set with MDA-MB-468 [6] were 83.5 µM, 20.3 µM and 68.3 µM, respectively.

`O=C(/C=C/c1ccc(Oc2ccc(Cl)nn2)cc1)c1ccc([N+](=O)[O-])cc1`: the inhibition of growth at 100 µg/mL was 62.2% in the data set with A-375; 64.2% with NCI-H460; 88.6% in the data set with HNO 97 cell line [1]; 72.1% in the data set with Huh-7; 74.8% in the data set with SK-BR-3; 75.1% in the data set with A549. The inhibition of growth at 100 µg/mL amounted to 82.7% with FaDu [4]; 72.9% in the data set with MCF7; 63.9% with HeLa; 55.1% in the data set on HCT-116; 91.9% in the data set on MDA-MB-468 [7]. Also, the inhibition at 100 microg/mL in data set [2] was found to be 65.6%. For the same compound, the IC50 with FaDu [3] turned out to be 60.2 µM; in the data set with HNO 97 cell line [5], 28.8 µM; in the data set with MDA-MB-468 [6], 36.7 µM.

With `O=C(/C=C/c1ccc(Oc2ccc(Cl)nn2)cc1)c1ccc(OCc2ccc(F)c(Cl)c2)cc1`, the inhibition of growth at 100 µg/mL in the data set with A-375 is 39%; in the data set on NCI-H460, 54.6%; in the data set with HNO 97 cell line [1], 75.6%; in the data set on Huh-7, 61.9%; with SK-BR-3 it was 49.8%; with A549 it was 69.2%. The inhibition of growth at 100 µg/mL in the data set with FaDu [4] is 61.8%; with MCF7, 47.2%; in the data set with HeLa, 36.2%; in the data set on HCT-116, 55%; in the data set with MDA-MB-468 [7] it was 78.2%. The inhibition at 100 microg/mL in [2] is 54%. Besides, the figures for the IC50 in the data set on HNO 97 cell line [5] and in the data set on MDA-MB-468 [6] were 30.3 µM and 36.3 µM, respectively.

In the case of `COc1ccc(C(=O)/C=C/c2ccc(Oc3ccc(Cl)nn3)cc2)cc1`, the inhibition of growth at 100 µg/mL came to 52.6% with A-375; 63.1% with NCI-H460; 69.1% in the data set on HNO 97 cell line [1]; 71.4% in the data set on Huh-7; 66.7% with SK-BR-3; 77% with A549. Moreover, the inhibition of growth at 100 µg/mL with FaDu [4] was found to be 68.2%; in the data set with MCF7, 62.1%; in the data set on HeLa, 58.4%; in the data set with HCT-116, 62.7%; in the data set with MDA-MB-468 [7] it was 85.6%. Moreover, the inhibition at 100 microg/mL in data set [2] is 53.5%. The IC50 with HNO 97 cell line [5] came out at 54.5 µM; in the data set on MDA-MB-468 [6], 112 µM.

On to `O=C1NC(=O)/C(=C\c2ccc(Oc3ccc(Cl)nn3)cc2)S1`, for which the inhibition of growth at 100 µg/mL in the data set with A-375 was 34.2%; in the data set with NCI-H460 it was 23.8%; in the data set on HNO 97 cell line [1], 40.3%; with Huh-7 it was 52.9%; with SK-BR-3, 63.8%; in the data set with A549, 57.8%. In addition, the inhibition of growth at 100 µg/mL worked out at 65.2% in the data set on FaDu [4]; 49.9% with MCF7; 15.3% in the data set with HeLa; 55.8% in the data set on HCT-116; 73% in the data set on MDA-MB-468 [7]. Further, in [2], the inhibition at 100 microg/mL stood at 56.9%. The compound also gave an IC50 in the data set with MDA-MB-468 [6] of 108 µM.

On to `O=C(/C=C/c1ccc(Oc2ccc(Cl)nn2)cc1)c1ccc(O)cc1`, for which the inhibition of growth at 100 µg/mL was determined as 59.2% in the data set with A-375; 68.3% in the data set with NCI-H460; 79.3% with HNO 97 cell line [1]; 72% in the data set with Huh-7; 68.2% with SK-BR-3; 73.8% in the data set on A549. For the same compound, the inhibition of growth at 100 µg/mL in the data set with FaDu [4] is 85%; with MCF7, 68.5%; with HeLa, 73.2%; in the data set with HCT-116 it was 76.4%; in the data set on MDA-MB-468 [7], 79.2%. Moreover, in data set [2], the inhibition at 100 microg/mL worked out at 61%. The IC50 in the data set on FaDu [3] was 122 µM; in the data set on HNO 97 cell line [5], 31.2 µM; in the data set with MDA-MB-468 [6] it was 116 µM.

`COc1ccc(COc2ccc(C(=O)/C=C/c3ccc(Oc4ccc(Cl)nn4)cc3)cc2)cc1`: the inhibition of growth at 100 µg/mL with A-375 was determined as 59.3%; in the data set on NCI-H460, 44.8%; in the data set with HNO 97 cell line [1], 82.4%; with Huh-7, 69.3%; in the data set on SK-BR-3, 60.8%; with A549, 72%. Further, the inhibition of growth at 100 µg/mL in the data set on FaDu [4] stood at 75.5%; with MCF7, 60.6%; with HeLa, 40.4%; in the data set on HCT-116, 44%; in the data set with MDA-MB-468 [7], 88.4%. In [2], the inhibition at 100 microg/mL turned out to be 53.5%. In addition, the IC50 with FaDu [3] is 95.2 µM; in the data set with HNO 97 cell line [5] it was 40.2 µM; with MDA-MB-468 [6], 93 µM.
